Test results taken from ChEMBL document CHEMBL1138589, “Development of novel aminoglycoside (NB54) with reduced toxicity and enhanced suppression of disease-causing premature stop mutations” (J Med Chem, 2009).
Converted amounts (≈) assume the structure as drawn.

How the values were obtained:
HEK293 = assay: (§1) Toxicity against HEK293 cells; assay type: cell-based; conditions: human, hek293; read-out: LC50 (the source's name)
MDCK = assay: (§2) Toxicity against MDCK cells; assay type: cell-based, Canis lupus familiaris; conditions: dog, mdck; read-out: LC50 (the source's name)
Escherichia coli [1] = assay: Inhibition of protein translation in Escherichia coli by coupled transcription/translation assay; assay type: functional
[2] = Toxicity against african green monkey COS7 cells; assay type: cell-based, COS-7; conditions: chlorocebus aethiops, read-out: LC50 (the source's name)
Mus musculus = assay: Acute toxicity in iv dosed BALB/c mouse assessed as mortality administered as single dose after 4 days; assay type: organism-based; conditions: in vivo, 96 h
Procedure, shortened: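 Male BALB/c mice, […] (18-20 g), 12 h light/dark cycle at 20-22 °C, food and water ad libitum. Single intravenous tail-vein injection of 150 µL of drug in PBS (pH 7), 8 animals per concentration. Appearance, behaviour and mortality were monitored for 4 days, and LD50 was derived by the Reed and Muench method.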

Nucleic Acid [3] = assay: Suppression of CFTR W1282X nonsense mutant cDNA translation in TNT rabbit reticulocyte lysate transcription translation system at 25 to 100 uM at 30 degC after 90 mins by luciferase reporter gene assay
Procedure, shortened: (§3)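 A dual luciferase reporter plasmid carrying the nonsense-mutation context was used. Luciferase activities were read with a dual luciferase assay kit after incubation, and readthrough was calculated by a previously described method. Translation inhibition was monitored as the ratio of Renilla luciferase activity with versus without aminoglycoside.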

[4] = Ototoxicity in mouse organ of Corti cochlear explants assessed as outer hair cell loss at 0.2 mM by F-actin staining; assay type: toxicity; conditions: 200 µM
Procedure, shortened: (§4)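 Cochlea dissected from postnatal day 3 mice; organ of Corti/spiral ganglion flat preparation cultured serum-free (BME, supplement, 1% BSA, 2 mM glutamine, glucose, penicillin) at 37°C, 5% CO2, 24 h before medium swapped for drug-containing medium. Fixed in 4% paraformaldehyde, permeabilized with Triton X-100, blocked with goat serum, F-actin stained with fluorescent phalloidin; basal segments examined.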

[5] = Ototoxicity in mouse organ of Corti cochlear explants assessed as inner hair cell loss at 0.2 mM by F-actin staining; assay type: toxicity; conditions: 200 µM; procedure, shortened: as §4
Nucleic Acid [6] = assay: Suppression of PCDH15 R3X nonsense mutant cDNA translation in african green monkey COS7 cells at 1 mg/mL; assay type: cell-based; conditions: COS-7
Procedure, shortened: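 Dual luciferase reporter carrying PCDH15-R3X transfected into COS-7 cells by lipofection. Compound added 5 h post-transfection. Luciferase activity measured with a dual luciferase assay system, and readthrough calculated by a previously described method.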

[7] = as §1; assay type: cell-based; conditions: human, HEK293 cells; read-out: LC50 (the source's name)
[8] = as §2; assay type: cell-based, Canis lupus familiaris; conditions: dog, MDCK cells; read-out: LC50 (the source's name)
Ribosomal RNA A-site [9] = assay: Binding affinity to human cytoplasmic ribosomal RNA A-site; assay type: nucleic-acid assay
Procedure, shortened: (§5)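 UV melting of RNA A-site model oligonucleotide, 2 µM in strand, drug 0 to 10 µM, in 10 mM EPPS (pH 7.0), 10 mM NaCl. RNA preheated 85 °C 5 min and slowly cooled. Absorbance read at 274 nm, 1 cm path, 0.5 °C steps with 1.5 min equilibration per step; ΔTm derived.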

[10] = Ototoxicity in mouse organ of Corti cochlear explants assessed as inner hair cell loss at 1 mM by F-actin staining; assay type: toxicity; conditions: 1000 µM; procedure, shortened: as §4
Nucleic Acid [11] = assay: Suppression of PCDH15 R245X nonsense mutant cDNA translation in TNT rabbit reticulocyte lysate transcription translation system at 25 to 100 uM at 30 degC after 90 mins by luciferase reporter gene assay; procedure, shortened: as §3
Nucleic Acid [12] = assay: Suppression of IDUA W402X nonsense mutant cDNA translation in TNT rabbit reticulocyte lysate transcription translation system at 25 to 100 uM at 30 degC after 90 mins by luciferase reporter gene assay; procedure, shortened: as §3
Nucleic Acid [13] = assay: Suppression of IDUA Q70X nonsense mutant cDNA translation in TNT rabbit reticulocyte lysate transcription translation system at 25 to 100 uM at 30 degC after 90 mins by luciferase reporter gene assay; procedure, shortened: as §3
Nucleic Acid [14] = assay: Suppression of CFTR G542X nonsense mutant cDNA translation in TNT rabbit reticulocyte lysate transcription translation system at 25 to 100 uM at 30 degC after 90 mins by luciferase reporter gene assay; procedure, shortened: as §3
[15] = Ototoxicity in mouse organ of Corti cochlear explants assessed as inner hair cell loss at 0.1 mM by F-actin staining; assay type: toxicity; conditions: 100 µM; procedure, shortened: as §4
Nucleic Acid [16] = assay: Suppression of PCDH15 R3X nonsense mutant cDNA translation in TNT rabbit reticulocyte lysate transcription translation system at 25 to 100 uM at 30 degC after 90 mins by luciferase reporter gene assay; procedure, shortened: as §3
Escherichia coli [17] = assay: Antibacterial activity against Escherichia coli R477-100 by double-microdilution method; assay type: functional
[18] = Ototoxicity in mouse organ of Corti cochlear explants assessed as outer hair cell loss at 0.1 mM by F-actin staining; assay type: toxicity; conditions: 100 µM; procedure, shortened: as §4
[19] = Ototoxicity in mouse organ of Corti cochlear explants assessed as outer hair cell loss at 1 mM by F-actin staining; assay type: toxicity; conditions: 1000 µM; procedure, shortened: as §4
Nucleic Acid [20] = assay: Suppression of Dystrophin R3381X nonsense mutant cDNA translation in TNT rabbit reticulocyte lysate transcription translation system at 25 to 100 uM at 30 degC after 90 mins by luciferase reporter gene assay; procedure, shortened: as §3
Ribosomal RNA A-site [21] = assay: Binding affinity to human cytoplasmic ribosomal RNA A-site assessed as thermal stability at compound/RNA ratio of 5 by UV melting profile method; assay type: nucleic-acid assay; procedure, shortened: as §5
Nucleic Acid [22] = assay: Suppression of PCDH15 R3X nonsense mutant cDNA translation in african green monkey COS7 cells at 0.5 mg/mL; assay type: cell-based; conditions: COS-7
Procedure, shortened: (§6)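 COS-7 cells were lipofected with the dual luciferase construct carrying PCDH15 R3X, and drugs were added 5 h after transfection at varying concentrations. Maximal doses were set from LC50 in COS-7 cells to keep cell viability above 80%. Stop-codon readthrough was read by dual luciferase assay and calculated by a previously described method.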

Nucleic Acid [23] = assay: Suppression of PCDH15 R3X nonsense mutant cDNA translation in african green monkey COS7 cells at 0.25 mg/mL; assay type: cell-based; conditions: COS-7; procedure, shortened: as §6

Compound	CC50 (HEK293) [mM]	CC50 (MDCK) [mM]	CC50 ([2]; cos-7) [mM]	LD50 (Mus musculus) [mg/kg]	Activity (Nucleic Acid [3]) [%]	Activity [4]	Activity [5]	Activity (Nucleic Acid [6]) [%]	CC50 [7] [mM]	CC50 [8] [mM]	IC50 (Escherichia coli [1]; Escherichia coli) [nM]	Activity [10]	Activity (Nucleic Acid [11]) [%]	Activity (Nucleic Acid [12]) [%]	CC50 ([2]; COS7 cells) [mM]	Activity (Nucleic Acid [13]) [%]	Activity (Nucleic Acid [14]) [%]	Activity (Nucleic Acid [16]) [%]	MIC (Escherichia coli [17]) [µM]	Activity (Nucleic Acid [20]) [%]	other results
GENTAMICIN [listing 1 of 2 here]	1.1	0.78	0.75	60	–	–	–	–	–	–	–	–	–	–	–	–	–	–	–	–	IC50 (Escherichia coli [1]): 20 nM
NC[C@H]1O[C@@H](O[C@@H]2[C@@H](O)[C@H](N)C[C@H](N)[C@H]2O[C@H]2O[C@H](CO)[C@@H](O)[C@H](O)[C@H]2N)[C@H](O)[C@@H]1O	–	–	–	240	30	Toxic	Toxic	2.75	7.4	11.5	415	Non-toxic	30	30	10.8	30	30	30	790 (≈ 359 µg/mL)	30	Ka (Ribosomal RNA A-site [9]): 4.7 ×10³ /M; Activity [15]: Non-toxic; Activity [18]: Non-toxic; Activity [19]: Non-toxic; ΔTm (Ribosomal RNA A-site [21]): 4.5 °C
NCC[C@H](O)C(=O)N[C@@H]1C[C@H](N)[C@@H](O[C@H]2O[C@H](CO)[C@@H](O)[C@H](O)[C@H]2N)[C@H](O[C@@H]2O[C@H](CN)[C@@H](O)[C@H]2O)[C@H]1O	2.8	3.3	9.3	500	50	Toxic	Toxic	5.25	–	–	159	Non-toxic	50	50	–	50	50	50	588 (≈ 327 µg/mL)	50	Activity [15]: Non-toxic; Activity [18]: Non-toxic; Activity [19]: Non-toxic; ΔTm (Ribosomal RNA A-site [21]): 9.7 °C
NC[C@@H]1O[C@H](O[C@H]2[C@@H](O)[C@H](O[C@@H]3[C@@H](O)[C@H](N)C[C@H](N)[C@H]3O[C@H]3O[C@H](CO)[C@@H](O)[C@H](O)[C@H]3N)O[C@@H]2CO)[C@H](N)[C@@H](O)[C@@H]1O [PAROMOMYCIN]	–	–	–	80	40	–	–	–	1.2	1.5	56	–	40	40	1.4	40	40	40	22 (≈ 13.5 µg/mL)	40	Activity (Nucleic Acid [22]): 1.62%
GENTAMICIN [listing 2 of 2 here]	–	–	–	–	50	–	–	–	–	–	–	–	50	50	–	50	50	50	6	50	Activity (Nucleic Acid [23]): 1.86%
